Measured values reported in ChEMBL document CHEMBL4024796, “Phenylthiomethyl Ketone-Based Fragments Show Selective and Irreversible Inhibition of Enteroviral 3C Proteases” (J Med Chem, 2018).
Active and inactive are the calls of the source. The rule behind the calls is not given here.

How the values were obtained:
[1] = molecular target: Genome polyprotein (Coxsackievirus B3 (strain Nancy)) (UniProt P03313); test: Irreversible inhibition of Coxsackievirus B3 C-terminal His6-tagged protease 3C expressed in Escherichia coli BL21(DE3) assessed as ratio of Kinact to Ki using N-Dabcyl-KTLEALFQGPPVYE-(Edans)-NH2 as substrate after 30 mins by fluorescence assay
Procedure, shortened: (§1)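 Same FRET assay (HEPES-NaOH 100 mM, EDTA 1 mM, Triton X 0.01%, pH 7.5; ex 355/em 538 nm; triplicates). kobs for irreversible inhibition obtained by fitting progress curves to [P]=vi/kobs(1−e^(−kobs·t)). kinact/KI taken from the slope of the linear portion of kobs versus inhibitor concentration.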
Target sequence in this assay (P03313 whole entry): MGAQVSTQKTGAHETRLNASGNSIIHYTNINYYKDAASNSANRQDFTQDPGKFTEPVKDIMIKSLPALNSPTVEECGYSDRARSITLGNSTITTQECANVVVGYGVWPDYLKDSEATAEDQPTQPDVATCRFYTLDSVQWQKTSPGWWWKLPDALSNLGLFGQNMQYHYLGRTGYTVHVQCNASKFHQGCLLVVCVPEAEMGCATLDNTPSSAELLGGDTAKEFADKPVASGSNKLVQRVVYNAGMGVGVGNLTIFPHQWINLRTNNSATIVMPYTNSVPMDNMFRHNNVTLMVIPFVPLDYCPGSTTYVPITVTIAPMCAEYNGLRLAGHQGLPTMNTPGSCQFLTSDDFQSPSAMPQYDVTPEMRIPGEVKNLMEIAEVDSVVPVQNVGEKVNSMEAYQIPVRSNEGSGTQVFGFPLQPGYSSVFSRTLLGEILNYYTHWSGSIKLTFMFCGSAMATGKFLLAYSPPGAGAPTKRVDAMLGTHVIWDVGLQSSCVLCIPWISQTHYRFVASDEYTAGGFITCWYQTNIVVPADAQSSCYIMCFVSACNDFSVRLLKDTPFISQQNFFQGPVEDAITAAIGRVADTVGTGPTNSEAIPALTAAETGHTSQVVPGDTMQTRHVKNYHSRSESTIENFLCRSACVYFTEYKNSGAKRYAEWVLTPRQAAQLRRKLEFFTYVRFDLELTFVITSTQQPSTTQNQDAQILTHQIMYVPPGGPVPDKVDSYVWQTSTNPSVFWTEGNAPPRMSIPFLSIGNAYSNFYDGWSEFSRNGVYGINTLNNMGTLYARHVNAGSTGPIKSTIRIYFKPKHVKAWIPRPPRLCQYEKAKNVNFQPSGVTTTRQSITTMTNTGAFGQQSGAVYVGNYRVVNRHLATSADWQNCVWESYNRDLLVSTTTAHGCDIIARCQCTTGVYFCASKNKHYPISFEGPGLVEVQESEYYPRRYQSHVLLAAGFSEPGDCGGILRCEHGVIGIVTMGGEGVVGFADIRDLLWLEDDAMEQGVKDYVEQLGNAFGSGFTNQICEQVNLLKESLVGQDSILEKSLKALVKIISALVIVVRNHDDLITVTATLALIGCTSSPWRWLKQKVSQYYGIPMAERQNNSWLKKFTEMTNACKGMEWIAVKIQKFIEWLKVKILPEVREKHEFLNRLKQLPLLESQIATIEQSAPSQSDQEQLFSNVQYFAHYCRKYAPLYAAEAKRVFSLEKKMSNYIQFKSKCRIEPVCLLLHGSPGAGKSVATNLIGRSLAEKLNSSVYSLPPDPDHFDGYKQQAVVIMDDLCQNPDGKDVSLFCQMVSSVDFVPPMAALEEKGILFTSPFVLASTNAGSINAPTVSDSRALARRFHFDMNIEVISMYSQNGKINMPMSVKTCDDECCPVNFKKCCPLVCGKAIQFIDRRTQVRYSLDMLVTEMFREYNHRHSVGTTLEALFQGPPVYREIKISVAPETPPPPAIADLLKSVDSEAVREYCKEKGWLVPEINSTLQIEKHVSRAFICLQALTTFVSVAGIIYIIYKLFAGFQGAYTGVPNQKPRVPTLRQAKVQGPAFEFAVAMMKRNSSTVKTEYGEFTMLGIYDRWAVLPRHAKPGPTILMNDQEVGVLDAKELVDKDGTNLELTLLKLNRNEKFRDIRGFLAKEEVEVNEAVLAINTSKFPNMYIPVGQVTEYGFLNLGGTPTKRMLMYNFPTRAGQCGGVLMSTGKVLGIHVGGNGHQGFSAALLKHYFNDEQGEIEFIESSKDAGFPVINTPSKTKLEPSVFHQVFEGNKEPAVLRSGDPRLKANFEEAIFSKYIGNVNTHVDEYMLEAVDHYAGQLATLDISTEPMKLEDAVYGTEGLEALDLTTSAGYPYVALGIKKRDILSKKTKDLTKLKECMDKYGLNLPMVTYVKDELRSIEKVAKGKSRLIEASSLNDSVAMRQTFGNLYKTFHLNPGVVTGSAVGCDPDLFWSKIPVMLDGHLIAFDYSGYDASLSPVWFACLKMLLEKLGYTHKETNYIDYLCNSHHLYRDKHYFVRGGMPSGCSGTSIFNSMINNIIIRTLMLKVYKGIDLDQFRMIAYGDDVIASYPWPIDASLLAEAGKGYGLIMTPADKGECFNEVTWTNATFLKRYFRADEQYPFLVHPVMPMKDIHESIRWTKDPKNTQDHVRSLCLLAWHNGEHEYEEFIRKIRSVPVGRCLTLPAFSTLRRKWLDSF

enterovirus D68 [2] = test: Irreversible inhibition of Enetrovirus D68 C-terminal His6-tagged protease 3C expressed in Escherichia coli BL21(DE3) assessed as ratio of Kinact to Ki using N-Dabcyl-KTLEALFQGPPVYE-(Edans)-NH2 as substrate after 30 mins by fluorescence assay; procedure, shortened: as §1
[3] = molecular target: Genome polyprotein (Coxsackievirus B3 (strain Nancy)) (UniProt P03313); test: Inhibition of Coxsackievirus B3 C-terminal His6-tagged protease 3C expressed in Escherichia coli BL21(DE3) using N-Dabcyl-KTLEALFQGPPVYE-(Edans)-NH2 as substrate preincubated up to 60 mins followed by substrate addition by fluorescence assay; conditions: TDE = time-dependent effect
Procedure, shortened: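 Enzyme and inhibitor (or DMSO) preincubated in assay buffer (HEPES-NaOH pH 7.5, EDTA, Triton X) for 60, 40, 20 or 0 min under a lid. Reaction started by FRET substrate addition and followed 60 min by fluorescence (ex 355/em 538 nm). Triplicates per incubation time. Relative activity calculated for every 5-min step of the reaction.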
Target sequence in this assay (P03313 whole entry): as above

enterovirus D68 [4] = test: Binding affinity to Enetrovirus D68 C-terminal His6-tagged protease 3C at Cys147 residue expressed in Escherichia coli BL21(DE3) assessed as adduct formation after 30 mins by fluorescence assay
[5] = Glutathione reactivity assessed as GSH-adduct formation after 2 to 24 hrs by LC-MS/MS analysis
Procedure, shortened: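 Inhibitor in DMSO at 2.5 mM, mixed with equimolar glutathione in assay buffer (100 mM HEPES-NaOH, 1 mM EDTA, 0.01% Triton X, pH 7.5). Held at room temperature for 2 h and 24 h, with an aliquot taken by LC/MS after each period. Controls for each inhibitor omitted glutathione.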

[6] = Reversible inhibition of Enetrovirus D68 C-terminal His6-tagged protease 3C expressed in Escherichia coli BL21(DE3) using N-Dabcyl-KTLEALFQGPPVYE-(Edans)-NH2 as substrate after 30 mins by fluorescence assay; set-up: species or system enterovirus D68
Procedure, shortened: (§2)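 Enzyme added from 40 μM and substrate from 20 μM working solutions, inhibitor in DMSO, DMSO alone as control. Fluorescence read at ex 355/em 538 nm over 30 min, triplicates. Apparent IC50 from a Hill-type fit of initial velocities; kobs for covalent reversible inhibition from progress-curve fits.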

Genome polyprotein [7] = molecular target: T1, Genome polyprotein (Coxsackievirus B3 (strain Nancy), UniProt P03313); test: Reversible inhibition of Coxsackievirus B3 C-terminal His6-tagged protease 3C expressed in Escherichia coli BL21(DE3) using N-Dabcyl-KTLEALFQGPPVYE-(Edans)-NH2 as substrate after 30 mins by fluorescence assay
T1 sequence (P03313 1541-1723 limits assumed): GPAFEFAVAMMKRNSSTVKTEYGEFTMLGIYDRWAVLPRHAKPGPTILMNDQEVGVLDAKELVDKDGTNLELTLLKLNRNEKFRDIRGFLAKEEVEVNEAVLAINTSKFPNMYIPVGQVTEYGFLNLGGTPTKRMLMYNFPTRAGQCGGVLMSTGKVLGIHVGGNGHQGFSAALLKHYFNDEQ
Procedure, shortened: (§3)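 FRET cleavage assay in 100 mM HEPES-NaOH pH 7.5, 1 mM EDTA, 0.01% Triton X. Enzyme added from a 40 µM stock, substrate diluted to 20 µM before addition. Inhibitor in DMSO, DMSO alone as control. Fluorescence at 538 nm (ex 355 nm) over 30 min, triplicates. Apparent IC50 from nonlinear fit of vi/v0 = 1/(1+[I]/IC50)^h. Ki from koff/kon for covalent reversible binding.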

[8] = molecular target: Genome polyprotein (Coxsackievirus B3 (strain Nancy)) (UniProt P03313); test: Inhibition of Coxsackievirus B3 C-terminal His6-tagged protease 3C expressed in Escherichia coli BL21(DE3) at 650 uM using N-Dabcyl-KTLEALFQGPPVYE-(Edans)-NH2 as substrate after 30 mins by fluorescence assay relative to control; procedure, shortened: as §2
Target sequence in this assay (P03313 whole entry): as the sequence (P03313 whole entry) above

[9] = Drug level in HEPES-NaOH buffer treated with 7,7-dimethyl-2,5-dioxo-5,6,7,8-tetrahydro-2H-chromene-3-carboxamide overnight by LC-MS analysis
[10] = Solubility of the compound; type: physicochemical
enterovirus D68 [11] = test: Binding affinity to Enetrovirus D68 C-terminal His6-tagged protease 3C at Cys60 residue expressed in Escherichia coli BL21(DE3) assessed as adduct formation after 30 mins by fluorescence assay
[12] = molecular target: Genome polyprotein (Coxsackievirus B3 (strain Nancy)) (UniProt P03313); test: Inhibition of Coxsackievirus B3 C-terminal His6-tagged protease 3C expressed in Escherichia coli BL21(DE3) at 100 uM using N-Dabcyl-KTLEALFQGPPVYE-(Edans)-NH2 as substrate preincubated up to 60 mins followed by substrate addition by fluorescence assay; conditions: TDE = time-dependent effect
Procedure, shortened: (§4)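 CVB3 3Cpro preincubated with inhibitor (or DMSO control) in 100 mM HEPES-NaOH pH 7.5, 1 mM EDTA, 0.01% Triton X, lid-covered, for 60, 40, 20 or 0 min. Substrate then added and reaction followed 60 min (ex 355/em 538 nm). Relative activity calculated per 5-min step versus control. Triplicates per incubation time.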
Target sequence in this assay (P03313 whole entry): as above

[13] = molecular target: Genome polyprotein (Coxsackievirus B3 (strain Nancy)) (UniProt P03313); test: (§5) Inhibition of Coxsackievirus B3 C-terminal His6-tagged protease 3C expressed in Escherichia coli BL21(DE3) using N-Dabcyl-KTLEALFQGPPVYE-(Edans)-NH2 as substrate after 30 mins by fluorescence assay; procedure, shortened: as §3
Target sequence in this assay (P03313 1541-1723 limits assumed): as the sequence (P03313 1541-1723 limits assumed) above

[14] = molecular target: Genome polyprotein (Coxsackievirus B3 (strain Nancy)) (UniProt P03313); test: Irreversible inhibition of Coxsackievirus B3 C-terminal His6-tagged protease 3C expressed in Escherichia coli BL21(DE3) after 60 mins by LC-MS analysis
Target sequence in this assay (P03313 whole entry): as the sequence (P03313 whole entry) above

[15] = molecular target: Genome polyprotein (Coxsackievirus B3 (strain Nancy)) (UniProt P03313); test: Irreversible inhibition of Coxsackievirus B3 C-terminal His6-tagged protease 3C expressed in Escherichia coli BL21(DE3) assessed as protein-compound adduct formation after 60 mins by LC-MS analysis
Target sequence in this assay (P03313 whole entry): as above

[16] = molecular target: Genome polyprotein (Coxsackievirus B3 (strain Nancy)) (UniProt P03313); test: Irreversible inhibition of Coxsackievirus B3 C-terminal His6-tagged protease 3C expressed in Escherichia coli BL21(DE3) assessed as thioether adduct formation after 60 mins by MALDi-TOF spectral analysis
[17] = molecular target: Genome polyprotein (Coxsackievirus B3 (strain Nancy)) (UniProt P03313); test: Inhibition of Coxsackievirus B3 C-terminal His6-tagged protease 3C expressed in Escherichia coli BL21(DE3) at 500 uM using N-Dabcyl-KTLEALFQGPPVYE-(Edans)-NH2 as substrate preincubated up to 60 mins followed by substrate addition by fluorescence assay; conditions: TDE = time-dependent effect; procedure, shortened: as §4
Genome polyprotein [18] = molecular target: T1, Genome polyprotein; test: as §5; procedure, shortened: as §3

NC(=O)c1cc(C(=O)CSc2ccccc2)cn1C/C=C/c1ccccc1
Ratio [1]: 54.4 M⁻¹ s⁻¹
Ratio (enterovirus D68 [2]): 160 M⁻¹ s⁻¹
inhibition [3]: Tde
Activity (enterovirus D68 [4]): Active
Drug metabolism [5]: Metabolite detected

CC(=O)c1cc(C(N)=O)n(C/C=C/c2ccccc2)c1
Ki [6]: 422 µM
Ki (Genome polyprotein [7]): 197 µM
inhibition [3]: Tde

Cc1ccc2[nH]c(C)c(C(=O)CSc3ccccc3)c2c1
inhibition [8]: inactive

NC(=O)c1cc(C(=O)C(Sc2ccccc2)Sc2ccccc2)cn1C/C=C/c1ccccc1
Ki (Genome polyprotein [7]): 272 µM
inhibition [3]: Tde

Cn1cc(C(=O)CSc2nnnn2C)cc1C(N)=O
inhibition [8]: < 20%

Cn1cc(C(=O)Cn2cccc(C(F)(F)F)c2=O)cc1C(N)=O
inhibition [8]: < 20%

CC1(C)CC(=O)c2cc(C(=O)O)c(=O)oc2C1
Drug metabolism [9]: Metabolite detected

O=C(CSc1ccccc1)c1ccccc1
inhibition [8]: inactive

CC(=O)c1c(C)[nH]c(C(N)=O)c1C
inhibition [8]: < 20%

NC(=O)n1cc(C(=O)c2cc(O)ccc2Cl)cn1
solubility [10]: Insoluble

NC(=O)c1cc(C(=O)CBr)cn1C/C=C/c1ccccc1
Ratio [1]: 1710 M⁻¹ s⁻¹
Ratio (enterovirus D68 [2]): 1210 M⁻¹ s⁻¹
inhibition [3]: Tde
Activity (enterovirus D68 [11]): Active
Activity (enterovirus D68 [4]): Active
Drug metabolism [5]: Metabolite detected

Cn1cc(C(=O)CSc2ccccc2)cc1C(N)=O
inhibition [8]: Active
inhibition [12]: Tde
inhibition [13]: Dose-dependent effect
Ratio [1]: 16.8 M⁻¹ s⁻¹
Ratio (enterovirus D68 [2]): 21.3 M⁻¹ s⁻¹
inhibition [14]: Active
inhibition [15]: Active
inhibition [16]: Active
Activity (enterovirus D68 [4]): Active

CC1(C)CC(=O)c2cc(C(N)=O)c(=O)oc2C1
inhibition [8]: > 30%
inhibition [17]: Tde
inhibition [13]: Dose-dependent effect
IC50 (Genome polyprotein [18]): 355 µM
Ki (Genome polyprotein [18]): 393 µM
